Experimental data taken from ChEMBL document CHEMBL5230083, “Novel 2, 5-diketopiperazine derivatives as potent selective histone deacetylase 6 inhibitors: Rational design, synthesis and antiproliferative activity” (Eur J Med Chem, 2020).

Tests used:
Histone deacetylase 1 = Histone deacetylase 1 (Homo sapiens, UniProt Q13547); assay: Inhibition of HDAC1 (unknown origin) using Fluor de lys as substrate by fluorescence based analysis
[1] = target: T1, Protein deacetylase HDAC6 (Homo sapiens, UniProt Q9UBN7); assay: Inhibition of HDAC6 (unknown origin) using Fluor de lys as substrate by fluorescence based analysis
T1 sequence (Q9UBN7 whole entry): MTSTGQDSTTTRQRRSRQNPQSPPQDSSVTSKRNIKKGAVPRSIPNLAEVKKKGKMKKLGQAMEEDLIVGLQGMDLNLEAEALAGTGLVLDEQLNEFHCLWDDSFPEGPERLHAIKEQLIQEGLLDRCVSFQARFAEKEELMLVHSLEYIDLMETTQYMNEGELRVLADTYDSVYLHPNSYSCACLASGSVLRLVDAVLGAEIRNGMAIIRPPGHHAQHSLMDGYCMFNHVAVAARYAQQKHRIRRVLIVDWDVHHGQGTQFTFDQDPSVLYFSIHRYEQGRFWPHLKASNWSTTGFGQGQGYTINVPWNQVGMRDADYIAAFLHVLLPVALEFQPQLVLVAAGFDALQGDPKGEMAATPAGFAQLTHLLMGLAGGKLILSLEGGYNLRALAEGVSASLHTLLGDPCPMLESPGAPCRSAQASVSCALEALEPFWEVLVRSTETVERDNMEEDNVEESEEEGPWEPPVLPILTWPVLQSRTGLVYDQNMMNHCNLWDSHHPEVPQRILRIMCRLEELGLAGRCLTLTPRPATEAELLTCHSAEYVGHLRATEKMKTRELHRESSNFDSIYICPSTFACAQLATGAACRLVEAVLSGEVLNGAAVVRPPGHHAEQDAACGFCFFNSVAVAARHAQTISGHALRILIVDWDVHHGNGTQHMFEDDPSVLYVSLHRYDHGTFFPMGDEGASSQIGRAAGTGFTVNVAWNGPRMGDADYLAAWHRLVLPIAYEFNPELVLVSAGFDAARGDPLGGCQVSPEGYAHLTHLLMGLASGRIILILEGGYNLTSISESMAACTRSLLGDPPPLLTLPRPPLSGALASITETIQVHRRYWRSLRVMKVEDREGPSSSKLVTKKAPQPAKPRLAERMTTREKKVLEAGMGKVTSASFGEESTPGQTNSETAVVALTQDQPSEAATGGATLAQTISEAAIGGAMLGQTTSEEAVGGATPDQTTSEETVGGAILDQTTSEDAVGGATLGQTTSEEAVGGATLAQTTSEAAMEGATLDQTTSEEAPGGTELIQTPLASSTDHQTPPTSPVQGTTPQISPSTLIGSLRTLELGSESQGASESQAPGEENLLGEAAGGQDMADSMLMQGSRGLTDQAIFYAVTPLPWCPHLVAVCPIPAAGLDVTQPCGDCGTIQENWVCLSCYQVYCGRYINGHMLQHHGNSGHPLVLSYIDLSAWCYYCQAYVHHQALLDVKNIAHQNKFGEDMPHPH

Histone deacetylase 8 = target: T2, Histone deacetylase 8 (Homo sapiens, UniProt Q9BY41); assay: Inhibition of HDAC8 (unknown origin) using Fluor de lys as substrate by fluorescence based analysis
T2 sequence (Q9BY41 whole entry): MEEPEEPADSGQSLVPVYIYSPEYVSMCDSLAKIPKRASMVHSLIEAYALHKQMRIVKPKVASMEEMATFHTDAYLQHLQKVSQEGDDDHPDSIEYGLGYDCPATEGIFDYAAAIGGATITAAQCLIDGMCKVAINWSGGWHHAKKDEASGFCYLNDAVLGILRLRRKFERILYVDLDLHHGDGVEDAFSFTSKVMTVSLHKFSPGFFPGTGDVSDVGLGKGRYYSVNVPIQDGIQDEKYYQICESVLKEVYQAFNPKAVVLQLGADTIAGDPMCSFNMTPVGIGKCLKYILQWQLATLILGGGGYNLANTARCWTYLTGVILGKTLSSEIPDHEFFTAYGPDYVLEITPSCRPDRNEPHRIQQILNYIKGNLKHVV

CCRF-CEM = assay: Antiproliferative activity against human CCRF-CEM cells assessed as cell growth at 10 uM incubated for 48 hrs by SRB assay relative to control; format: functional; details: read-out: Activity
How it was run: (§1)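 Single-concentration screen at 10 μM run by NCI on its NCI-60 human tumour panel (blood, lung, colon, CNS, melanoma, ovary, kidney, prostate, breast), following the NCI-60 published methodology. Read-out is growth percent relative to untreated cells.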

RPMI-8226 = assay: Antiproliferative activity against human RPMI-8226 cells assessed as cell growth at 10 uM incubated for 48 hrs by SRB assay relative to control; format: functional; details: read-out: Activity; how it was run: as §1
EKVX = assay: Antiproliferative activity against human EKVX cells assessed as cell growth at 10 uM incubated for 48 hrs by SRB assay relative to control; format: functional; details: read-out: Activity; how it was run: as §1
HOP-62 = assay: Antiproliferative activity against human HOP-62 cells assessed as cell growth at 10 uM incubated for 48 hrs by SRB assay relative to control; format: functional; details: read-out: Activity; how it was run: as §1
NCI-H23 = assay: Antiproliferative activity against human NCI-H23 cells assessed as cell growth at 10 uM incubated for 48 hrs by SRB assay relative to control; format: functional; details: read-out: Activity; how it was run: as §1
NCI-H322M = assay: Antiproliferative activity against human NCI-H322M cells assessed as cell growth at 10 uM incubated for 48 hrs by SRB assay relative to control; format: functional; details: read-out: Activity; how it was run: as §1
HCT-116 = assay: Antiproliferative activity against human HCT-116 cells assessed as cell growth at 10 uM incubated for 48 hrs by SRB assay relative to control; format: functional; details: read-out: Activity; how it was run: as §1
SF-268 = assay: Antiproliferative activity against human SF-268 cells assessed as cell growth at 10 uM incubated for 48 hrs by SRB assay relative to control; format: functional; details: read-out: Activity; how it was run: as §1
MDA-MB-435 = assay: Antiproliferative activity against human MDA-MB-435 cells assessed as cell growth at 10 uM incubated for 48 hrs by SRB assay relative to control; format: functional; details: read-out: Activity; how it was run: as §1
UACC-62 = assay: Antiproliferative activity against human UACC-62 cells assessed as cell growth at 10 uM incubated for 48 hrs by SRB assay relative to control; format: functional; details: read-out: Activity
How it was run: (§2)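 NCI-60 single-dose screen: compounds tested at 10 μM, and growth percent of each cell line calculated. The full method follows the NCI DTP protocol.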

OVCAR-5 = assay: Antiproliferative activity against human OVCAR-5 cells assessed as cell growth at 10 uM incubated for 48 hrs by SRB assay relative to control; format: functional; details: read-out: Activity; how it was run: as §1
OVCAR-8 = assay: Antiproliferative activity against human OVCAR-8 cells assessed as cell growth at 10 uM incubated for 48 hrs by SRB assay relative to control; format: functional; details: read-out: Activity; how it was run: as §1
NCI/ADR-RES = assay: Antiproliferative activity against human NCI/ADR-RES cells assessed as cell growth at 10 uM incubated for 48 hrs by SRB assay relative to control; format: functional; details: read-out: Activity; how it was run: as §1
SK-OV-3 = assay: Antiproliferative activity against human SK-OV-3 cells assessed as cell growth at 10 uM incubated for 48 hrs by SRB assay relative to control; format: functional; details: read-out: Activity; how it was run: as §2
786-0 = assay: Antiproliferative activity against human 786-0 cells assessed as cell growth at 10 uM incubated for 48 hrs by SRB assay relative to control; format: functional; details: read-out: Activity; how it was run: as §1
ACHN = assay: Antiproliferative activity against human ACHN cells assessed as cell growth at 10 uM incubated for 48 hrs by SRB assay relative to control; format: functional; details: read-out: Activity; how it was run: as §1

Histone deacetylase 1, sequence (Q13547 whole entry): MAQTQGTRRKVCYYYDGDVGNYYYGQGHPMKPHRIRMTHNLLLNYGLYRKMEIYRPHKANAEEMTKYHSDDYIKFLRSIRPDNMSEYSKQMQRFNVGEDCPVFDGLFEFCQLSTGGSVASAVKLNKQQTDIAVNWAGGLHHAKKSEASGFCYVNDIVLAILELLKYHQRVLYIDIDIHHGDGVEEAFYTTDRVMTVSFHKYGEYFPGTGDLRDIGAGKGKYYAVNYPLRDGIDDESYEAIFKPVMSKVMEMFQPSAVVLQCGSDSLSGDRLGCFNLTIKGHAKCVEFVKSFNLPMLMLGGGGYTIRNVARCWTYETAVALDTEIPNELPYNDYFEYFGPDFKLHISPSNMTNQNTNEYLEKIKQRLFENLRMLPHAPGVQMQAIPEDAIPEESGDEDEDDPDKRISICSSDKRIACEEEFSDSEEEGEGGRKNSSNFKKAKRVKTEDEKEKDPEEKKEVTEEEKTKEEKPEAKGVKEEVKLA

Row | Structure (SMILES) | IC50 (Histone deacetylase 1) [nM] | IC50 [1] [nM] | IC50 (Histone deacetylase 8) [nM] | growth at 10 µM (CCRF-CEM) [%] | growth at 10 µM (RPMI-8226) [%] | growth at 10 µM (EKVX) [%] | growth at 10 µM (HOP-62) [%] | growth at 10 µM (NCI-H23) [%] | growth at 10 µM (NCI-H322M) [%] | growth at 10 µM (HCT-116) [%] | growth at 10 µM (SF-268) [%] | growth at 10 µM (MDA-MB-435) [%] | growth at 10 µM (UACC-62) [%] | growth at 10 µM (OVCAR-5) [%] | growth at 10 µM (OVCAR-8) [%] | growth at 10 µM (NCI/ADR-RES) [%] | growth at 10 µM (SK-OV-3) [%] | growth at 10 µM (786-0) [%] | growth at 10 µM (ACHN) [%]
1 | O=C(NO)c1ccc(CN2CC(=O)N(Cc3ccccc3)[C@H](Cc3ccccc3)C2=O)cc1 | 9640 | 9.83 | 145 | 72 | 58.6 | 88.2 | 87.8 | 86.7 | 89.5 | 84.1 | 96.5 | 91.3 | 87.5 | 97.8 | 75 | 94.5 | 90.4 | 94.8 | 90.6
2 | O=C1CN(Cc2ccc(C(=O)NO)cc2)C(=O)[C@@H](Cc2c[nH]c3ccccc23)N1 | 8020 | 0.73 | 513 | 103 | 104 | 106 | 102 | 101 | 99.1 | 54.9 | 99.3 | 102 | 95.5 | 107 | 94.8 | 104 | 96.5 | 83 | 104
